Experimental data from ChEMBL document CHEMBL1781998, “Synthesis and biological evaluation of boron peptide analogues of Belactosin C as proteasome inhibitors” (Bioorg Med Chem Lett, 2009).
pIC50: −log10 of the molar value. Where a SMILES comes first, the peptide text is derived from it. The star is where a group is joined. Cbz = O=C(OCc1ccccc1)*

How the values were obtained:
[1] = Inhibition of chymotrypsin-like activity of human erythrocyte 20S proteasome using Suc-LLVY-AMC substrate incubated at 37 degC for 1 hr by fluorometric assay
How it was run: (§1)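 Compound combined with 75 µM fluorogenic substrate in 20 mM Tris pH 8.0, 0.5 mM EDTA, 0.035% SDS. Reaction started with 50 ng of purified human erythrocyte 20S proteasome and run 1 h at 37 °C. Stopped with 20 mM Tris pH 8.9, 0.5% SDS; released AMC read at 365 nm excitation / 460 nm emission.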

[2] = Inhibition of caspase-like activity of human erythrocyte 20S proteasome using Z-LLE-AMC substrate incubated at 37 degC for 1 hr by fluorometric assay; how it was run: as §1
[3] = Inhibition of trypsin-like activity of human erythrocyte 20S proteasome using Boc-LLR-AMC substrate incubated at 37 degC for 1 hr by fluorometric assay; details: in the assay text read “Boc-LRR-AMC” for “Boc-LLR-AMC”; how it was run: as §1
HeLa [4] = experiment: Growth inhibition of human HeLa cells after 72 hrs by MTT assay; format: functional, cell-based
How it was run: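 HeLa cells incubated for 72 h with a range of compound concentrations; viability read by MTT assay and used to derive IC50.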

HeLa [5] = experiment: Cell cycle arrest in human HeLa cells assessed as accumulation at G1 phase at 1 uM after 24 hrs by flow cytometry (reference value: 56.4 +/- 0.39%); format: functional
HeLa [6] = experiment: Cell cycle arrest in human HeLa cells assessed as accumulation at S phase at 1 uM after 24 hrs by flow cytometry (reference value: 30 +/- 0.46%); format: functional
HeLa [7] = experiment: Cell cycle arrest in human HeLa cells assessed as accumulation at G2/M phase at 1 uM after 24 hrs by flow cytometry (reference value: 13.7 +/- 0.87%); format: functional
HeLa [8] = experiment: Cell cycle arrest in human HeLa cells assessed as accumulation at G1 phase at 10 uM after 24 hrs by flow cytometry (reference value: 56.4 +/- 0.39%); format: functional
HeLa [9] = experiment: Cell cycle arrest in human HeLa cells assessed as accumulation at S phase at 10 uM after 24 hrs by flow cytometry (reference value: 30 +/- 0.46%); format: functional
HeLa [10] = experiment: Cell cycle arrest in human HeLa cells assessed as accumulation at G2/M phase at 10 uM after 24 hrs by flow cytometry (reference value: 13.7 +/- 0.87%); format: functional
HeLa [11] = experiment: Induction of apoptosis in human HeLa cells at 1 uM incubated for 12 hrs using annexin V-FITC and propidiun iodide staining based flow cytometry (reference value: 2.6 +/- 0.14%); format: functional
How it was run: (§2)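 HeLa cells treated for 12 h, then stained with annexin V-FITC and propidium iodide; apoptosis measured by flow cytometry. Values are mean ± sd of triplicate samples.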

HeLa [12] = experiment: Induction of apoptosis in human HeLa cells at 10 uM incubated for 12 hrs using annexin V-FITC and propidiun iodide staining based flow cytometry (reference value: 2.6 +/- 0.14%); format: functional; how it was run: as §2
[13] = Antiproliferative activity against human HeLaS3 cells after 72 hrs; format: functional, cell-based; details: HeLa S3, 72 h
How it was run: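 HeLa cells were exposed to a range of compound concentrations for 72 h, and viability was then read by MTT assay. IC50 values are growth inhibition, reported as mean ± sd of triplicate samples.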

HeLa [14] = experiment: Cell cycle arrest in human HeLa cells assessed as accumulation at G1 phase at 0.1 uM after 24 hrs by flow cytometry (reference value: 56.4 +/- 0.39%); format: functional
HeLa [15] = experiment: Cell cycle arrest in human HeLa cells assessed as accumulation at S phase at 0.1 uM after 24 hrs by flow cytometry (reference value: 30 +/- 0.46%); format: functional
HeLa [16] = experiment: Cell cycle arrest in human HeLa cells assessed as accumulation at G2/M phase at 0.1 uM after 24 hrs by flow cytometry (reference value: 13.7 +/- 0.87%); format: functional
HeLa [17] = experiment: Induction of apoptosis in human HeLa cells at 0.1 uM incubated for 12 hrs using annexin V-FITC and propidiun iodide staining based flow cytometry (reference value: 2.6 +/- 0.14%); format: functional; how it was run: as §2

Compound	pIC50 [1]	pIC50 [2]	pIC50 [3]	pIC50 (HeLa [4])	also measured
CC(C)C[C@H](NC(=O)CC[C@H](NC(=O)CNC(=O)OC(C)(C)C)C(=O)NCc1ccc2ccccc2c1)B(O)O	6.55	5.07	< 5.00	6.46	Activity (HeLa [5]): 57.7%; Activity (HeLa [6]): 16.4%; Activity (HeLa [7]): 26%; Activity (HeLa [8]): 23%; Activity (HeLa [9]): 14.4%; Activity (HeLa [10]): 62.6%; Activity (HeLa [11]): 12.9%; Activity (HeLa [12]): 15.2%
CC(C)C[C@H](NC(=O)CC[C@H](NC(=O)[C@H](C)NC(=O)OC(C)(C)C)C(=O)NCc1ccc2ccccc2c1)B(O)O	6.08	5.01	< 5.00	5.63	
CC(C)C[C@H](NC(=O)CC[C@H](NC(=O)[C@H](CC(C)C)NC(=O)OC(C)(C)C)C(=O)NCc1ccc2ccccc2c1)B(O)O	5.82	< 5.00	< 5.00	6.10	
CC(C)C[C@H](NC(=O)CC[C@H](NC(=O)[C@H](Cc1ccccc1)NC(=O)OC(C)(C)C)C(=O)NCc1ccc2ccccc2c1)B(O)O	5.83	< 5.00	< 5.00	6.18	
CC(C)C[C@H](NC(=O)CC[C@H](NC(=O)CNC(=O)OC(C)(C)C)C(=O)NCc1ccccc1)B(O)O	6.27	< 5.00	< 5.00	5.29	Activity (HeLa [5]): 56.2%; Activity (HeLa [6]): 30.7%; Activity (HeLa [7]): 13.1%; Activity (HeLa [8]): 43.2%; Activity (HeLa [9]): 30.7%; Activity (HeLa [10]): 26%; Activity (HeLa [11]): 7.6%; Activity (HeLa [12]): 11.7%
CC(C)C[C@H](NC(=O)CCC[C@H](NC(=O)CNC(=O)OC(C)(C)C)C(=O)NCc1ccc2ccccc2c1)B(O)O	5.56	< 5.00	< 5.00	< 5.00	
CC(C)C[C@H](NC(=O)CCC[C@H](NC(=O)[C@H](C)NC(=O)OC(C)(C)C)C(=O)NCc1ccc2ccccc2c1)B(O)O	5.37	< 5.00	< 5.00	< 5.00	
CC(C)C[C@H](NC(=O)C[C@H](NC(=O)OC(C)(C)C)C(=O)NCc1ccc2ccccc2c1)B(O)O	5.35	< 5.00	< 5.00	< 5.00	
CC(C)C[C@H](NC(=O)CC[C@H](NC(=O)OC(C)(C)C)C(=O)NCc1ccc2ccccc2c1)B(O)O	< 5.00	< 5.00	< 5.00	< 5.00	
CC(C)C[C@H](NC(=O)CCC[C@H](NC(=O)OC(C)(C)C)C(=O)NCc1ccc2ccccc2c1)B(O)O	5.39	< 5.00	< 5.00	< 5.00	
CC[C@H](C)[C@@H]1C(=O)O[C@H]1C(=O)N[C@H]1C[C@H]1C[C@H](NC(=O)[C@H](C)N)C(=O)O [BELACTOSIN A]					pIC50 [13]: 4.29
CC[C@H](C)[C@@H]1C(=O)O[C@H]1C(=O)NCCC[C@H](NC(=O)[C@H](C)N)C(=O)O [BELACTOSIN C]					pIC50 [13]: 3.70
CC(C)C[C@H](NC(=O)[C@H](Cc1ccccc1)NC(=O)c1cnccn1)B(O)O [BORTEZOMIB]	7.70	6.17	< 5.00	7.70	Activity (HeLa [14]): 14.6%; Activity (HeLa [15]): 15.9%; Activity (HeLa [16]): 69.6%; Activity (HeLa [17]): 14.5%
CC(C)C[C@@H](C=O)NC(=O)[C@H](CC(C)C)NC(=O)[C@H](CC(C)C)NC(=O)OCc1ccccc1 [MG-132] (Cbz-Leu-Leu-Leu-aldehyde)	7.15	5.14	< 5.00		
